Remaining and IC50 data for 18 molecules are collected here from ChEMBL document CHEMBL1124066, “Renin inhibitors containing psi[CH2O] pseudopeptide inserts” (J Med Chem, 1988).

*1 amine or outer side, *2 acyl side, *3 side chain or, on linkers, in order; H or OH if unused. Where a SMILES comes first, the peptide text is derived from it. [ ]: non-standard residue; d: D form. The star is where a group is joined. X1 = O=C([C@H](Cc1ccccc1)OC[C@@H]1CCCN1[*:1])[*:2]; X2 = CC(CN[*:1])CC(N)C(O)CC(=O)[*:2]; NHCH2(2-pyridyl) = c1ccc(CN*)nc1; Boc = CC(C)(C)OC(=O)*; For = O=C*

The species entered for one test is Homo sapiens. The experiment in a line: % compound remaining at 60 min in presence of degradative enzyme elastase (in vitro). Type of test: functional. In short, it runs like this: (§1)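 Enzyme stocks were made in 50 mM Tris-HCl pH 7.5 (stock chymotrypsin 25 units/mL; elastase and carboxypeptidase Y 50 units/mL). Peptide at 0.8 mg/mL in 10% DMSO/Tris received 5 µL enzyme per 0.25 mL and was incubated at 37 °C for 0 or 60 min, then quenched with HPLC solvent B. Reverse-phase HPLC used an acetonitrile gradient. The 204 nm peak height was compared with the 0-min control. Incubations were run in triplicate, each assayed in duplicate.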
For the molecule `CC(C)[C@H](NC(=O)[C@H](Cc1ccccc1)NC(=O)[C@H](Cc1ccccc1)NC(=O)[C@H](Cc1c[nH]cn1)NC(=O)[C@H](Cc1ccccc1)NC(=O)[C@@H]1CCCN1C(=O)[C@H](Cc1c[nH]cn1)NC(=O)[C@@H]1CCCN1)C(=O)N[C@@H](Cc1ccc(O)cc1)C(=O)N[C@@H](CCCCN)C(=O)O` [RIP] (H-PHPFHFFVYK-OH), the Remaining is recorded as 13%.

A further test concerns the target T1, Renin (Homo sapiens, UniProt P00797).
T1 sequence (P00797 whole entry): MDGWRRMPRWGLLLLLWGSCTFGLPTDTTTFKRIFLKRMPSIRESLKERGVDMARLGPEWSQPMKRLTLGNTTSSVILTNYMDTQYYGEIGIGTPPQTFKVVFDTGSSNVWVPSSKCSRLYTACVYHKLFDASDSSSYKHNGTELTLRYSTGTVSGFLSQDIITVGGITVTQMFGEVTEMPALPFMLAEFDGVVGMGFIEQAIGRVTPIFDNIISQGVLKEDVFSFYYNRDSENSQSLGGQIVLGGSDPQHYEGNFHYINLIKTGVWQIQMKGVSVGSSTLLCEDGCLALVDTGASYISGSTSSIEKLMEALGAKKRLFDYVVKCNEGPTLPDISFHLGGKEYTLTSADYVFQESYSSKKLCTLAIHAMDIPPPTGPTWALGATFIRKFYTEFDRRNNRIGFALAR
The experiment in a line: Inhibition of Human plasma renin. The class given is cell-free. In short, it runs like this:
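Lyophilized human plasma containing 0.1% EDTA was used for angiotensin I generation with phenylmethanesulfonyl fluoride and maleate buffer pH 6.0. Inhibitor was added in a 1% Tween 80/water vehicle, followed by 90 min at 37 °C. Angiotensin I was measured by radioimmunoassay. Percent inhibition was taken against control tubes. IC50 was estimated graphically from 3-4 inhibitor concentrations on a semilog plot.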
As for `CC[C@H](C)[C@H](NC(=O)[C@@H](NCC(O)[C@H](CC(C)C)NC(=O)[C@H](Cc1c[nH]cn1)NC(=O)[C@H](Cc1ccccc1)OC[C@@H]1CCCN1C(=O)OC(C)(C)C)C(C)C)C(=O)NCc1ccccn1` (stereo not given in full), the IC50 is 2.3 µM. The same measure, in the same setting: to `CC[C@H](C)[C@H](NC(=O)[C@@H](NC[C@H](CC(C)C)NC(=O)[C@H](Cc1c[nH]cn1)NC(=O)[C@H](Cc1ccccc1)NC(=O)[C@@H]1CCCN1C(=O)[C@H](Cc1c[nH]cn1)NC(=O)[C@@H]1CCCN1)C(C)C)C(=O)N[C@@H](Cc1c[nH]cn1)C(=O)N[C@H](CCCCN)C(=O)O` belongs 0.05 µM. As to `CC(C)[C@H](NC(=O)[C@H](Cc1ccccc1)NC(=O)[C@H](Cc1ccccc1)NC(=O)[C@H](Cc1ccccc1)NC(=O)[C@H](Cc1c[nH]cn1)NC(=O)[C@H](Cc1ccccc1)NC(=O)[C@@H]1CCCN1C(=O)[C@H](Cc1c[nH]cn1)NC(=O)[C@@H]1CCCN1)C(=O)N[C@@H](Cc1ccc(O)cc1)C(=O)N[C@@H](CCCCN)C(=O)O` [RIP] (H-PHPFHFFFVYK-OH), the midpoint of inhibition, the IC50, lay at 7 µM. Against the preceding molecule, the IC50 is about 140-fold higher. For `CC[C@H](C)[C@H](NC(=O)[C@@H](OC[C@H](CC(C)C)NC(=O)[C@H](Cc1c[nH]cn1)NC(=O)[C@H](Cc1ccccc1)NC(=O)[C@@H]1CCCN1C(=O)[C@H](Cc1c[nH]cn1)NC(=O)[C@@H]1CCCN1)C(C)C)C(=O)N[C@@H](Cc1c[nH]cn1)C(=O)N[C@H](CCCCN)C(=O)O`, it took 1.7 µM to reach half-maximal inhibition (IC50). The same measure, in the same setting: to `CC[C@H](C)[C@H](NC(=O)CC(O)C(N)CC(C)CNC(=O)[C@H](Cc1c[nH]cn1)NC(=O)[C@H](Cc1ccccc1)OC[C@@H]1CCCN1C(=O)[C@H](Cc1c[nH]cn1)NC(=O)OC(C)(C)C)C(=O)NCc1ccccn1` (stereo not given in full) belongs 100 µM; to `CC[C@H](C)[C@H](NC(=O)CC(O)C(N)CC(C)CNC(=O)[C@H](Cc1cnc[nH]1)NC(=O)[C@H](Cc1ccccc1)OC[C@@H]1CCCN1C(=O)OC(C)(C)C)C(=O)N[C@@H](Cc1ccccc1)C(=O)OC` (stereo not given in full), 2500 µM; to `CC[C@H](C)[C@H](NC(=O)CC(O)C(N)CC(C)CNC(=O)[C@H](Cc1c[nH]cn1)NC(=O)[C@H](Cc1ccccc1)OC[C@@H]1CCCN1C(=O)[C@H](Cc1cn(C=O)c2ccccc12)NC(C)=O)C(=O)N[C@@H](Cc1ccccc1)C(=O)OC` (stereo not given in full) (Ac-W(For)[X1]H[X2]IF-OMe), 330 µM. On the same count and under the same terms, in the case of `CC[C@H](C)[C@H](NC(=O)CC(O)C(N)CC(C)CNC(=O)[C@H](Cc1cnc[nH]1)NC(=O)[C@H](Cc1ccccc1)NC(=O)[C@@H]1CCCN1C(=O)OC(C)(C)C)C(=O)NCc1ccccn1` (stereo not given in full) (Boc-PFH[X2]I-{NHCH2(2-pyridyl)}) it was 4.1 µM; in that of `CC[C@H](C)[C@H](NC(=O)[C@@H](NCC(O)[C@H](CC(C)C)NC(=O)[C@H](Cc1c[nH]cn1)NC(=O)[C@H](Cc1ccccc1)OC[C@@H]1CCCN1C(=O)[C@H](Cc1ccccc1)NC(=O)OC(C)(C)C)C(C)C)C(=O)NCc1ccccn1` (stereo not given in full), 1.6 µM; in that of `CC[C@H](C)[C@H](NC(=O)CC(O)C(N)CC(C)CNC(=O)[C@H](Cc1cnc[nH]1)NC(=O)[C@H](Cc1ccccc1)OC[C@@H]1CCCN1C(=O)OC(C)(C)C)C(=O)NCc1ccccn1` (stereo not given in full), 140 µM. In turn, `CC[C@H](C)[C@H](NC(=O)[C@H](C)OC[C@H](CC(C)C)NC(=O)[C@H](Cc1cnc[nH]1)NC(=O)[C@H](Cc1ccccc1)NC(=O)[C@@H]1CCCN1C(=O)[C@H](Cc1cnc[nH]1)NC(=O)[C@@H]1CCCN1)C(=O)N[C@@H](Cc1cnc[nH]1)C(=O)N[C@H](CCCCN)C(=O)O` returned an IC50 of 18 µM. As for `CC[C@H](C)[C@H](NC(=O)[C@@H](NCC(O)[C@H](CC(C)C)NC(=O)[C@H](Cc1cnc[nH]1)NC(=O)[C@H](Cc1ccccc1)NC(=O)[C@@H]1CCCN1C(=O)OC(C)(C)C)C(C)C)C(=O)NCc1ccccn1` (stereo not given in full), half-maximal inhibition (IC50) required 0.36 µM. The same measure, in the same setting: to `CC[C@H](C)[C@H](NC(=O)[C@H](CC(C)C)OC[C@H](CC(C)C)NC(=O)[C@H](Cc1cnc[nH]1)NC(=O)[C@H](Cc1ccccc1)NC(=O)[C@@H]1CCCN1C(=O)[C@H](Cc1cnc[nH]1)NC(=O)[C@@H]1CCCN1)C(=O)N[C@@H](Cc1cnc[nH]1)C(=O)N[C@H](CCCCN)C(=O)O` belongs 1.8 µM. On the same count and under the same terms, to `CC[C@H](C)[C@H](NC(=O)CC(O)C(N)CC(C)CNC(=O)[C@H](Cc1c[nH]cn1)NC(=O)[C@H](Cc1ccccc1)OC[C@@H]1CCCN1C(=O)[C@H](Cc1c[nH]cn1)NC(=O)OC(C)(C)C)C(=O)N[C@@H](Cc1ccccc1)C(=O)OC` (stereo not given in full) (Boc-H[X1]H[X2]IF-OMe) belongs 440 µM.

In turn, `CC[C@H](C)[C@H](NC(=O)[C@@H](NCC(O)[C@H](CC(C)C)NC(=O)[C@H](Cc1cnc[nH]1)NC(=O)[C@H](Cc1ccccc1)OC[C@@H]1CCCN1C(=O)[C@H](Cc1cnc[nH]1)NC(=O)OC(C)(C)C)C(C)C)C(=O)NCc1ccccn1` (stereo not given in full) displayed an IC50 of 3 µM. Same read-out and setting: to `CC[C@H](C)[C@H](NC(=O)CC(O)C(N)CC(C)CNC(=O)[C@H](Cc1c[nH]cn1)NC(=O)[C@H](Cc1ccccc1)NC(=O)[C@@H]1CCCN1C(=O)OC(C)(C)C)C(=O)N[C@@H](Cc1ccccc1)C(=O)OC` (stereo not given in full) (Boc-PFH[X2]IF-OMe) belongs 5.8 µM; to `CC[C@H](C)[C@H](NC(=O)CC(O)C(N)CC(C)CNC(=O)[C@H](Cc1cnc[nH]1)NC(=O)[C@H](Cc1ccccc1)OC[C@@H]1CCCN1C(=O)[C@H](Cc1cn(C=O)c2ccccc12)NC(=O)OC(C)(C)C)C(=O)N[C@@H](Cc1ccccc1)C(=O)OC` (stereo not given in full) (Boc-W(For)[X1]H[X2]IF-OMe), 1000 µM.

System in a further test: not listed separately
The experiment in a line: % compound remaining at 60 min in presence of degradative enzyme carboxypeptidase Y (in vitro). In outline: as §1
`CC(C)[C@H](NC(=O)[C@H](Cc1ccccc1)NC(=O)[C@H](Cc1ccccc1)NC(=O)[C@H](Cc1ccccc1)NC(=O)[C@H](Cc1c[nH]cn1)NC(=O)[C@H](Cc1ccccc1)NC(=O)[C@@H]1CCCN1C(=O)[C@H](Cc1c[nH]cn1)NC(=O)[C@@H]1CCCN1)C(=O)N[C@@H](Cc1ccc(O)cc1)C(=O)N[C@@H](CCCCN)C(=O)O` [RIP] (H-PHPFHFFFVYK-OH): the Remaining was 2%.

A further test addresses Chymotrypsinogen A (Bos taurus) (UniProt P00766). The experiment in a line: % compound remaining at 60 min in presence of degradative […] (in vitro). In outline:
as §1
In the case of `CC(C)[C@H](NC(=O)[C@H](Cc1ccccc1)NC(=O)[C@H](Cc1ccccc1)NC(=O)[C@H](Cc1ccccc1)NC(=O)[C@H](Cc1c[nH]cn1)NC(=O)[C@H](Cc1ccccc1)NC(=O)[C@@H]1CCCN1C(=O)[C@H](Cc1c[nH]cn1)NC(=O)[C@@H]1CCCN1)C(=O)N[C@@H](Cc1ccc(O)cc1)C(=O)N[C@@H](CCCCN)C(=O)O` [RIP] (H-PHPFHFFFVYK-OH), the Remaining turned out to be 3%.

One may read the IC50 as the concentration that gives 50% inhibition.
